# HNF4A DNA FP = change in binding of human HNF4 alpha to DNA; P41235; HNF4a-FITC DNA binding, fluorescence polarization, 1 h; activity change, % at 10 µM; 0.3% of 360,000 active; AID 1224865; in the data active = activity change above about 30%, passing the limit was not always enough
# SENP1 inh = SENP1 (human) catalytic domain inhibition; inhibition, % at 10 µM; 0.21% of 360,000 active; AID 624204; Q9P0U3; recombinant SENP1 catalytic domain, CyPet-SUMO1-YPet FRET cleavage;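 active = inhibition at least 30% at 10 µM, raw YFP signal under a set limit, fluorescence ratio 0.5 to 1.5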;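 note: 0% = enzyme with DMSO and 100% = no enzyme wells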
# Target sequence (Q9P0U3 419-644 limits assumed): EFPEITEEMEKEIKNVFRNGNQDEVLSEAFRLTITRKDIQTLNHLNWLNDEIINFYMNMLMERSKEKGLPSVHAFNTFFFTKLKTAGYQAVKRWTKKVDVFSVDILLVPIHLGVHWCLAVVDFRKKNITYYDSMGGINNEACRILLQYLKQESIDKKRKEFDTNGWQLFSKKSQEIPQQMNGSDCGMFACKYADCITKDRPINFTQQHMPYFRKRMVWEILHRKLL
#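 Compound: 10 µM single point, 0.5% DMSO; Test system: hSENP1 catalytic domain, recombinant; Timing: 50 min reaction at room temperature; Technique: FRET, CFP and YFP emission; Control set: no-enzyme wells low, DMSO-plus-enzyme wells high control.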
# CSN deneddyl inh = inhibitors of human CSN-mediated cullin deneddylation. Purified CSN, SCF-Nedd8-OG deneddylation, fluorescence polarization. inhibition, % at 12.5 µM. Q92905. 0.38% of 360,000 active;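 active = pattern-corrected inhibition above about 35%, with an unprinted fluorescence ratio check between 0.5 and 1.5, limit read from the data, passing the limit was not always enough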;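 note: 0% = enzyme with substrate and 100% = substrate without enzyme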
# Target sequence (Q92905 whole entry, looked up, one chain of several): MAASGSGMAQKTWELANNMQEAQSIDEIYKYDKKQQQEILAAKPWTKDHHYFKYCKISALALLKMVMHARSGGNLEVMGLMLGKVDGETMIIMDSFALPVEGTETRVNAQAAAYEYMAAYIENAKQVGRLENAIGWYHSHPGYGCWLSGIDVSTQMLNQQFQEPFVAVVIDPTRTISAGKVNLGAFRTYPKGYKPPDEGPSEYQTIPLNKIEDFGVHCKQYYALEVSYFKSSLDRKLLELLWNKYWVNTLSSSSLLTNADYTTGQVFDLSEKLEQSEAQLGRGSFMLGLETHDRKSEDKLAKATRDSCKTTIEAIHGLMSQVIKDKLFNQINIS
#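 Material: human Csn5 produced in HEK293T cells; Input: enzyme 0.24 nM; Reagent: SCFSkp2-Nedd8OG substrate at 10 nM final; Dosing: 12.5 µM compound; Incubation: 90 min reaction at room temperature; Detection: fluorescence polarization of the substrate; Evaluation: % inhibition of substrate cleavage by Csn5; Control set: substrate-only high control, full reaction low control.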
# TPT1 inh = inhibitors of Candida albicans tRNA 2'-phosphotransferase TPT1; recombinant caTPT1, FP RNA substrate dephosphorylation; inhibition, % at 5 µM; 0.81% of 300,000 active;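 active = inhibition above the mean of all tested compounds plus 3 SD, set per screening campaign, cut at about 24% in these data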;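 note: plate controls were DMSO alone for no effect and ferristatin control at 100 nM for full effect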
# Rpn11 inh = Rpn11 (human) deubiquitinase inhibition | O00487 | human 26S proteasome, Ub4-pepOG fluorescence polarization; 20S core pre-blocked with epoxomicin | inhibition, % at 20 µM | 0.59% of 360,000 active | AID 588493;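 active = inhibition at 20 µM, scaled to each plate's controls, above about 33%, limit read from the data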
# TPT1 inh confirm = confirmation of Candida albicans TPT1 inhibitors; AID 2149; 74% of 2,400 active; recombinant caTPT1, fluorescence polarization, RNase T1 coupled; inhibition, % at 5 µM; shares compounds with TPT1 inh;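 active = inhibition above the primary screen limit, the mean inhibition of all tested compounds plus 3 SD, cut at about 25% in these data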
# RNase T1 counter = blocks Aspergillus oryzae RNase T1, a TPT1 counter-screen. shares compounds with TPT1 inh. RNase T1 cleavage, fluorescence polarization, 1536-well. inhibition, % at 5 µM. 83% of 2,400 active;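 active = inhibition above the solvent-only control well mean plus 3 SD, limit set per screening run, cut at about 23% in these data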;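 note: plate controls were DMSO wells with enzyme for no effect and wells without RNase T1 for full effect; inhibitors block cleavage so intact labeled substrate keeps polarization high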
# Target sequence (P00651 whole entry, looked up): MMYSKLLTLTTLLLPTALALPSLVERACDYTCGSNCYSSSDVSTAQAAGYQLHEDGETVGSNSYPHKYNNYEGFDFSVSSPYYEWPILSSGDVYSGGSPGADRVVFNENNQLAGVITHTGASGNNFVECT
# Rpn11 confirm = Rpn11 inhibition confirmation, single concentration; shares compounds with Rpn11 inh; purified human 26S proteasome, Ub4-pepOG fluorescence polarization; proteasome pretreated with epoxomicin; inhibition, % at 20 µM; 29% of 1,900 active; AID 602318
# MMP-2 counter-1 = blocks human MMP-2, flagging nonselective RPN11 hits. shares compounds with Rpn11 inh. recombinant MMP-2, FRET peptide cleavage fluorescence. inhibition, % at 20 µM. 4% of 1,900 active;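 note: human MMP-2 activated beforehand with APMA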
# Thrombin inh = blocks bovine thrombin, flagging nonselective RPN11 hits. inhibition, % at 20 µM. shares compounds with Rpn11 inh. bovine thrombin cleavage of Ub4-pepOG, fluorescence polarization. 13% of 1,900 active;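 active = mean inhibition at least 40% at 20 µM, or signal 3 deviations below plate average, so some actives read negative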;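 note: plate controls were thrombin with DMSO for no effect and buffer wells lacking thrombin for full effect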
# SENP1 inh conf = SENP1 (human) inhibition, single concentration confirmation; 34% of 520 active; recombinant SENP1, CyPet-SUMO1-YPet FRET cleavage; AID 651678; shares compounds with SENP1 inh; inhibition, % at 10 µM; in the data active = inhibition mostly above about 35%, no sharp cut-off; inactive = mostly below about 32%;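 note: 0% = enzyme with DMSO and 100% = no enzyme control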
# SENP1 kin conf = confirmation of human SENP1 SUMO protease inhibitors, kinetic; 26% of 520 active; inhibition, % at 10 µM; recombinant SENP1, CyPet-SUMO1-YPet FRET kinetic cleavage; shares compounds with SENP1 inh; AID 651690; in the data active = inhibition mostly above about 32%, no sharp cut-off; inactive = mostly below about 29%;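 note: 0% = DMSO with enzyme and 100% = no enzyme substrate only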
# CSN deneddyl val = validation of inhibitors of human CSN-mediated cullin deneddylation; Csn5 deneddylation of SCF-Nedd8OG, fluorescence polarization, 90 min; AID 720654; 62% of 540 active; inhibition, % at 16.6 µM; shares compounds with CSN deneddyl inh; in the data active = inhibition above about 50%;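 note: 0% = DMSO with enzyme and 100% = no enzyme wells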
# MMP-2 counter-2 = counter-screen for CSN deneddylation inhibitors: human MMP-2 inhibition | shares compounds with CSN deneddyl inh | recombinant MMP-2, FRET substrate fluorescence, 60 min | AID 720655 | 33% of 540 active | inhibition, % at 16.6 µM;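 active = corrected plate-normalized z-score of 5 or more, or -5 or less, or inhibition of 15% or more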;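 note: plate controls were DMSO wells with enzyme for no effect and buffer wells lacking MMP-2 for full effect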
# Thrombin cntr = counter-screen for CSN deneddylation inhibitors: bovine thrombin inhibition. shares compounds with CSN deneddyl inh. 49% of 540 active. bovine thrombin cleavage of Ub4-pepOG, fluorescence polarization. inhibition, % at 16.6 µM;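 active = inhibition at or above a set limit, with a fluorescence interference ratio between 0.5 and a set maximum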
# The depositor's hits bear a star; . = not tested or not shown. Shown are actives, neighbours in structure and some others; about 1.6% of the full set was active somewhere. Cut-off read from the data, not from the text of the source, unless noted: active = inhibition above about 40%; inactive = the rest.
SMILES,HNF4A DNA FP,SENP1 inh,CSN deneddyl inh,TPT1 inh,Rpn11 inh,TPT1 inh confirm,RNase T1 counter,others
Cc1ccc(N2C(=O)NC(=O)/C(=C/c3ccc(-c4ccc(C(=O)O)c(Cl)c4)o3)C2=O)cc1,-14,-6,13,9,3,.,.,
CN1[C@@H]2CCC[C@H]1CC(=O)C2,4,3,-7,.,-2,.,.,
Cc1ccc2c(C)c3ccc4ccccc4c3c[n+]2c1,-33,-44,4,.,1,.,.,
COC(=O)C1=C(c2ccc(F)cc2F)C[C@@H]2CC[C@H]1N2C(=O)N1CCC(C)CC1,-4,1,-3,.,-4,.,.,
Cn1cc(/C=C2\C(=O)NC(=O)N(c3ccccc3)C2=O)c2ccccc21,154,-2,-3,0,-8,.,.,
CCOC(=O)c1c(C=O)c2ccccc2n1Cc1ccccc1,2,2,4,-3,0,.,.,
CCn1nc(-c2ccccc2)nc2c(=O)n(C)c(=O)nc1-2,2,-2,2,-105,9,.,.,
O=C(NP(=O)(N1CC1)N1CC1)c1cc(I)ccc1I,-5,-6,-2,.,4,.,.,
O=C1NC(=O)C(=Cc2ccc(N3CCOCC3)cc2)C(=O)N1,0,1,-3,-3,8,.,.,
O=c1c2ccccc2nc(/C=C/c2ccccc2F)n1-c1ccccc1O,-2,2,3,0,-4,.,.,
CCN1C(=O)C(=Cc2ccc(N3CCOCC3)o2)C(=O)N(CC)C1=S,48*,49*,106*,112*,.,146*,137*,SENP1 inh conf=19;SENP1 kin conf=10;CSN deneddyl val=62*;MMP-2 counter-2=-24;Thrombin cntr=69*
O=C1NC(=O)N(Cc2ccco2)C(=O)/C1=C/C=C/c1ccco1,-31,-53,46*,35*,141*,39*,54*,CSN deneddyl val=48;MMP-2 counter-2=26*;Thrombin cntr=20*
CCN(CC)c1ccc(N=Cc2c(O)n(-c3cc(OC)ccc3OC)c(=O)[nH]c2=O)cc1,13,-22,21,93*,40*,76*,88*,Rpn11 confirm=46*;MMP-2 counter-1=-9;Thrombin inh=42*
COc1ccc(OC)c(N2C(=O)/C(=C/c3ccco3)C(=O)NC2=S)c1,.,.,.,68*,.,55*,27*,
Cc1cccc(N2C(=O)NC(=O)/C(=C\C=C\c3ccco3)C2=O)c1,5,-35,50*,25*,31,30*,48*,CSN deneddyl val=84*;MMP-2 counter-2=8;Thrombin cntr=9
O=C1NC(=O)N(Cc2ccccc2)C(=O)/C1=C\C=C\c1ccco1,18,-69,81*,60*,50*,46*,63*,Rpn11 confirm=29;MMP-2 counter-1=11;Thrombin inh=21;CSN deneddyl val=61*;MMP-2 counter-2=2;Thrombin cntr=27*
NS(=O)(=O)c1ccc(N=Cc2c(O)n(C3CCCCC3)c(=O)n(C3CCCCC3)c2=O)cc1,6,4,23,44*,72*,19,25*,Rpn11 confirm=22;MMP-2 counter-1=-20;Thrombin inh=18
CC1(C)OC(c2ccccc2)=C/C(=C/C=C2C(=O)NC(=O)NC2=O)O1,184,-27,96*,113*,.,107*,106*,CSN deneddyl val=195*;MMP-2 counter-2=-4;Thrombin cntr=-8
Cc1ccc(/C=C2\C(=O)NC(=S)N(c3cccc(F)c3)C2=O)o1,21,-21,45*,41*,.,46*,57*,CSN deneddyl val=65*;MMP-2 counter-2=35*;Thrombin cntr=54*
COc1ccc(-c2nn(CCC#N)cc2C(=O)Nc2cccc([N+](=O)[O-])c2)cc1OC,-1,1,-1,.,-1,.,.,
COc1ccc(-n2c(/C=C/c3ccc(O)c(O)c3)nc3ccccc3c2=O)cc1,20,-25,24,36*,120*,58*,61*,Rpn11 confirm=72*;MMP-2 counter-1=3;Thrombin inh=53*
Oc1c(Cl)cccc1Cc1cc(Cl)cc(Cl)c1O,0,-1,8,.,8,.,.,
CN1C(=O)/C(=C/c2ccc(Cl)s2)C(=O)NC1=S,3,-7,10,8,29,.,.,
Fc1ccc(N2Cc3ccccc3-n3nncc3C2)cc1,-1,1,5,.,-1,.,.,
CCCCN1C(=O)/C(=C/c2ccc(N3CCCCCC3)cc2)C(=O)NC1=S,.,.,.,36*,.,33*,43*,
C=CCN1C(=O)/C(=C/c2ccc(Br)s2)C(=O)NC1=S,-6,-18,37*,28*,.,15,24*,CSN deneddyl val=81*;MMP-2 counter-2=13;Thrombin cntr=3
Cc1cc(/C=C2\C(=O)NC(=O)N(Cc3ccccc3)C2=O)c(C)n1-c1ccc(Cl)c(C(=O)O)c1,-45,-30,57,16,38,.,.,
O=C1NC(=O)N(c2ccc3c(c2)OCO3)C(=O)/C1=C/c1ccsc1,-1,0,6,10,12,.,.,
CN1C(=O)C(=Cc2ccc(N3CCOCC3)o2)C(=O)N(C)C1=S,87*,66*,176,57*,.,114*,118*,SENP1 inh conf=4;SENP1 kin conf=3
COc1ccccc1-n1c(O)c(/C=C2\C=Nc3ccccc32)c(=O)[nH]c1=O,1,13,4,29*,48*,15,22*,Rpn11 confirm=6;MMP-2 counter-1=1;Thrombin inh=0

# Screening results (PubChem)
